From ChEMBL document CHEMBL1143838, “Candida albicans and Candida dubliniensis respond differently to echinocandin antifungal agents in vitro” (2007)
≈ marks a conversion by molar mass, not a printed value.

How the values were obtained:
Assay type in all cases: functional
Candida albicans [1] = test: Antifungal activity against Candida albicans NR2 after 24 hrs by EUCAST test
How it was run: (§1)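 EUCAST broth microdilution with aqueous doubling dilutions of drug. Inoculum grown overnight at 30°C in NGY, then added to MOPS-buffered RPMI 1640 with 2% glucose at an initial 10^5 yeasts/ml. Incubated 35°C for 24 h. MICs taken from triplicate spectrophotometric dose-response data as 50% and 80% growth-reduction endpoints.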

Candida albicans [2] = test: Antifungal activity against Candida albicans SC5314 after 24 hrs by CLSI M27-A test; conditions: SC5314, 24 h
How it was run: (§2)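 CLSI M27-A broth microdilution with aqueous doubling dilutions of drug. Inoculum grown overnight at 30°C in NGY medium, then added to MOPS-buffered RPMI 1640 at an initial 10^3 yeasts/ml. Incubated 35°C for 24 h. MIC read visually as the lowest concentration giving a marked decrease in visible growth; paradoxical or trailing growth noted.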

Candida albicans [3] = test: Antifungal activity against Candida albicans JIMS146204 after 24 hrs by EUCAST test; how it was run: as §1
Candida dubliniensis [4] = test: Antifungal activity against Candida dubliniensis Leic875 after 24 hrs by CLSI M27-A test
How it was run: (§3)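 Broth microdilution with echinocandins as aqueous doubling dilutions. Yeasts were grown overnight at 30°C in NGY and seeded at 10^3 yeasts/ml initial concentration in MOPS-buffered RPMI 1640, then incubated at 35°C for 24 h. The MIC was read visually as the lowest concentration giving a marked decrease in visible growth; paradoxical or trailing growth was noted.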

Candida albicans [5] = test: Antifungal activity against Candida albicans HK04M102095 after 24 hrs by CLSI M27-A test; how it was run: as §2
Candida albicans [6] = test: Antifungal activity against Candida albicans SCS68858 after 24 hrs by EUCAST test; how it was run: as §1
Candida albicans [7] = test: Antifungal activity against Candida albicans SCS67023C after 24 hrs by CLSI M27-A test; how it was run: as §2
Candida dubliniensis [8] = test: Antifungal activity against Candida dubliniensis FS after 24 hrs by CLSI M27-A test; how it was run: as §3
Candida albicans [9] = test: Antifungal activity against Candida albicans NCPF6525 after 24 hrs by EUCAST test; how it was run: as §1
Candida dubliniensis [10] = test: Antifungal activity against Candida dubliniensis SCS65875C after 24 hrs by EUCAST test
How it was run: (§4)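 Yeasts were grown overnight at 30°C in NGY, then inoculated at 10^5 yeasts/ml initial concentration into MOPS-buffered RPMI 1640 with 2% glucose containing aqueous doubling dilutions of drug. Plates were held at 35°C for 24 h. MICs came from triplicate spectrophotometric dose-response data at 50% and 80% growth-reduction endpoints. Trailing meant a >100-fold gap between these endpoints; paradoxical meant regrowth ≥5% above the curve minimum.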

Candida albicans [11] = test: Antifungal activity against Candida albicans JIMS146204 after 24 hrs by CLSI M27-A test; how it was run: as §2
Candida albicans [12] = test: Antifungal activity against Candida albicans T25 after 24 hrs by CLSI M27-A test; how it was run: as §2
Candida dubliniensis [13] = test: Antifungal activity against Candida dubliniensis J930936 after 24 hrs by EUCAST test; how it was run: as §4
Candida albicans [14] = test: Antifungal activity against Candida albicans CAI4RI after 24 hrs by EUCAST test; how it was run: as §1
Candida albicans [15] = test: Antifungal activity against Candida albicans NR4 after 24 hrs by EUCAST test; how it was run: as §1
Candida albicans [16] = test: Antifungal activity against Candida albicans SCS68858 after 24 hrs by CLSI M27-A test; how it was run: as §2
Candida dubliniensis [17] = test: Antifungal activity against Candida dubliniensis IK after 24 hrs by CLSI M27-A test; how it was run: as §3
Candida albicans [18] = test: Antifungal activity against Candida albicans Y109 after 24 hrs by EUCAST test; how it was run: as §1
Candida albicans [19] = test: Antifungal activity against Candida albicans T26 after 24 hrs by EUCAST test; how it was run: as §1
Candida dubliniensis [20] = test: Antifungal activity against Candida dubliniensis 910Aa after 24 hrs by CLSI M27-A test; how it was run: as §2
Candida dubliniensis [21] = test: Antifungal activity against Candida dubliniensis SCS17154969-2 after 24 hrs by CLSI M27-A test; how it was run: as §3
Candida albicans [22] = test: Antifungal activity against Candida albicans CAI4RI after 24 hrs by CLSI M27-A test; how it was run: as §2
Candida dubliniensis [23] = test: Antifungal activity against Candida dubliniensis 910Aa after 24 hrs by EUCAST test; how it was run: as §1
Candida dubliniensis [24] = test: Antifungal activity against Candida dubliniensis SCSBB417709 after 24 hrs by CLSI M27-A test; how it was run: as §3
Candida albicans [25] = test: Antifungal activity against Candida albicans AM2003/0083 after 24 hrs by EUCAST test; how it was run: as §1
Candida dubliniensis [26] = test: Antifungal activity against Candida dubliniensis J931021 after 24 hrs by CLSI M27-A test; how it was run: as §3
Candida albicans [27] = test: Antifungal activity against Candida albicans NR3 after 24 hrs by EUCAST test; how it was run: as §1
Pichia kudriavzevii [28] = test: Antifungal activity against Candida krusei ATCC 6258 after 24 hrs by EUCAST test; conditions: ATCC 6258, 24 h; how it was run: as §4
Pichia kudriavzevii [29] = test: Antifungal activity against Candida krusei ATCC 6258 after 24 hrs by CLSI M27-A test; conditions: ATCC 6258, 24 h
How it was run: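 Broth microdilution per CLSI M27-A. Drugs were prepared as aqueous doubling dilutions. Inoculum was grown overnight at 30°C in neopeptone-yeast extract-glucose medium, then added to MOPS-buffered RPMI 1640 at an initial 10^3 yeasts/ml. Plates were incubated at 35°C for 24 h. MIC was read visually as the lowest concentration giving a marked decrease in visible growth.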

Candida dubliniensis [30] = test: Antifungal activity against Candida dubliniensis SCSBB417709 after 24 hrs by EUCAST test; how it was run: as §4
Candida dubliniensis [31] = test: Antifungal activity against Candida dubliniensis ST after 24 hrs by CLSI M27-A test; how it was run: as §3
Candida dubliniensis [32] = test: Antifungal activity against Candida dubliniensis ANSA 23a after 24 hrs by EUCAST test; how it was run: as §4

SMILES: CC[C@H](C)C[C@H](C)CCCCCCCCC(=O)N[C@H]1C[C@@H](O)[C@@H](NCCN)NC(=O)[C@@H]2[C@@H](O)CCN2C(=O)[C@H]([C@H](O)CCN)NC(=O)[C@H]([C@H](O)[C@@H](O)c2ccc(O)cc2)NC(=O)[C@@H]2C[C@@H](O)CN2C(=O)[C@H]([C@@H](C)O)NC1=O [CASPOFUNGIN]
- MIC50 (Candida albicans [1]): 4 µg/mL (≈ 3.66 µM)
- MIC50 (Candida albicans [2]): 0.5 µg/mL (≈ 0.457 µM)
- MIC50 (Candida albicans [3]): 0.25 µg/mL (≈ 0.229 µM)
- MIC50 (Candida dubliniensis [4]): 0.5 µg/mL (≈ 0.457 µM)
- MIC50 (Candida albicans [5]): 0.5 µg/mL (≈ 0.457 µM)
- MIC50 (Candida albicans [6]): 0.25 µg/mL (≈ 0.229 µM)
- MIC50 (Candida albicans [7]): 0.5 µg/mL (≈ 0.457 µM)
- MIC50 (Candida dubliniensis [8]): 0.5 µg/mL (≈ 0.457 µM)
- MIC50 (Candida albicans [9]): 1 µg/mL (≈ 0.915 µM)
- MIC50 (Candida dubliniensis [10]): 8 µg/mL (≈ 7.32 µM)
- MIC50 (Candida albicans [11]): 0.5 µg/mL (≈ 0.457 µM)
- MIC50 (Candida albicans [12]): 8 µg/mL (≈ 7.32 µM)
- MIC50 (Candida dubliniensis [13]): 0.25 µg/mL (≈ 0.229 µM)
- MIC50 (Candida albicans [14]): 4 µg/mL (≈ 3.66 µM)
- MIC50 (Candida albicans [15]): 2 µg/mL (≈ 1.83 µM)
- MIC50 (Candida albicans [16]): 0.5 µg/mL (≈ 0.457 µM)
- MIC50 (Candida dubliniensis [17]): 0.5 µg/mL (≈ 0.457 µM)
- MIC50 (Candida albicans [18]): 2 µg/mL (≈ 1.83 µM)
- MIC50 (Candida albicans [19]): 16 µg/mL (≈ 14.6 µM)
- MIC50 (Candida dubliniensis [20]): 0.5 µg/mL (≈ 0.457 µM)
- MIC50 (Candida dubliniensis [21]): 0.5 µg/mL (≈ 0.457 µM)
- MIC50 (Candida albicans [22]): 4 µg/mL (≈ 3.66 µM)
- MIC50 (Candida dubliniensis [23]): 0.25 µg/mL (≈ 0.229 µM)
- MIC50 (Candida dubliniensis [24]): 0.5 µg/mL (≈ 0.457 µM)
- MIC50 (Candida albicans [25]): 0.25 µg/mL (≈ 0.229 µM)
- MIC50 (Candida dubliniensis [26]): 0.5 µg/mL (≈ 0.457 µM)
- MIC50 (Candida albicans [27]): 4 µg/mL (≈ 3.66 µM)
- MIC50 (Pichia kudriavzevii [28]): 2 µg/mL (≈ 1.83 µM)
- MIC50 (Pichia kudriavzevii [29]): 1 µg/mL (≈ 0.915 µM)
- MIC50 (Candida dubliniensis [30]): 0.25 µg/mL (≈ 0.229 µM)
- MIC50 (Candida dubliniensis [31]): 0.5 µg/mL (≈ 0.457 µM)
- MIC50 (Candida dubliniensis [32]): 0.25 µg/mL (≈ 0.229 µM)
